The text below walks through data of ChEMBL document CHEMBL1153921, “Design, synthesis, and biological evaluation of novel 1-(1H-1,2,4-triazole-1-yl)-2-(2,4-difluorophenyl)-3-substituted benzylamino-2-propanols” (2009).

Structures are written as SMILES. Converted amounts (≈) assume the structure as drawn.

Assay type in all cases: functional
One assay has as its system Candida parapsilosis. The assay can be described thus: Antimicrobial activity against Candida parapsilosis by micro-broth dilution method. Conditions: Lodderomyces parapsilosis. In short, it runs like this:
(§1)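 Clinical isolates. Tested by broth microdilution in 96-well plates following NCCLS M27-A2. MIC80, the minimum concentration inhibiting growth by 80%, was recorded. Marketed reference antifungals were included as positive controls.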
(In general: Dilution methods test growth across graded concentrations, often in twofold steps.)

Another assay concerns Pichia kudriavzevii. As to the kind of experiment: Antimicrobial activity against Candida krusei by micro-broth dilution method. In a few lines:
as §1

A further assay concerns Candida albicans. The assay can be described thus: Antimicrobial activity against Candida albicans by micro-broth dilution method. In a few lines:
(§2)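 ATCC standard strains. Broth microdilution in 96-well plates following NCCLS M27-A2 (reference broth dilution method for yeasts). Endpoint is MIC80, the lowest concentration giving 80% growth inhibition. Marketed reference antifungals ran alongside as positive controls.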

A further assay concerns Cryptococcus neoformans. The assay can be described thus: Antimicrobial activity against Cryptococcus neoformans by micro-broth dilution method. In a few lines: as §2
The next assay concerns Aspergillus fumigatus. As to the kind of experiment: Antimicrobial activity against Aspergillus fumigatus by micro-broth dilution method. In short, it runs like this:
as §1

In a further assay the test system is Candida tropicalis. As to the kind of experiment: Antimicrobial activity against Candida tropicalis by micro-broth dilution method. In a few lines: as §1
The test system of the next assay is Trichophyton rubrum. The assay can be described thus: Antimicrobial activity against Trichophyton rubrum by micro-broth dilution method. In short, it runs like this:
as §1

For a further assay, the system named is Nannizzia gypsea. The assay can be described thus: Antimicrobial activity against Microsporum gypseum by micro-broth dilution method. In a few lines:
as §1

Take `CCCN(Cc1cccc(F)c1)CC(O)(Cn1cncn1)c1ccc(F)cc1F` (stereo unspecified): the MIC80 (usually an inhibitory concentration at the 80% level, which refers to growth in some studies and to a panel of isolates in others) with Candida parapsilosis was 0.0625 µg/mL (≈ 0.155 µM); against Pichia kudriavzevii, 0.0625 µg/mL (≈ 0.155 µM); against Candida albicans, 0.0156 µg/mL (≈ 0.0386 µM); in the assay on Cryptococcus neoformans, 0.0625 µg/mL (≈ 0.155 µM); against Aspergillus fumigatus, more than 64 µg/mL; with Candida tropicalis it was 0.25 µg/mL (≈ 0.618 µM). The MIC80 against Trichophyton rubrum was 1 µg/mL (≈ 2.47 µM); in the assay on Nannizzia gypsea, 0.0625 µg/mL (≈ 0.155 µM).
`CC(C)N(Cc1ccccc1)CC(O)(Cn1cncn1)c1ccc(F)cc1F` (stereo unspecified): the MIC80 against Candida parapsilosis was determined as 0.0625 µg/mL (≈ 0.162 µM); against Pichia kudriavzevii, 0.25 µg/mL (≈ 0.647 µM); in the assay on Candida albicans, 0.0156 µg/mL (≈ 0.0404 µM); against Cryptococcus neoformans, 0.25 µg/mL (≈ 0.647 µM); in the assay on Aspergillus fumigatus, 64 µg/mL (≈ 166 µM); with Candida tropicalis it was 0.25 µg/mL (≈ 0.647 µM). Further, the values for the MIC80 against Trichophyton rubrum and in the assay with Nannizzia gypsea were 0.0625 µg/mL (≈ 0.162 µM) and 0.0156 µg/mL (≈ 0.0404 µM), respectively.
With `CC(C)N(Cc1ccc(Br)cc1)CC(O)(Cn1cncn1)c1ccc(F)cc1F` (stereo unspecified), the MIC80 in the assay on Candida parapsilosis came to 0.0625 µg/mL (≈ 0.134 µM); in the assay with Pichia kudriavzevii it was 0.25 µg/mL (≈ 0.537 µM); against Candida albicans, 0.0039 µg/mL (≈ 0.00838 µM); against Cryptococcus neoformans it was 0.25 µg/mL (≈ 0.537 µM); with Aspergillus fumigatus, 4 µg/mL (≈ 8.6 µM); in the assay with Candida tropicalis, 0.0625 µg/mL (≈ 0.134 µM). Besides, the MIC80 against Trichophyton rubrum turned out to be 0.0625 µg/mL (≈ 0.134 µM); in the assay on Nannizzia gypsea, 0.0156 µg/mL (≈ 0.0335 µM).
Take `CCCCN(Cc1ccccc1Br)CC(O)(Cn1cncn1)c1ccc(F)cc1F` (stereo unspecified): the MIC80 with Candida parapsilosis was 0.25 µg/mL (≈ 0.522 µM); with Pichia kudriavzevii, 1 µg/mL (≈ 2.09 µM); in the assay on Candida albicans, 1 µg/mL (≈ 2.09 µM); against Cryptococcus neoformans, 0.25 µg/mL (≈ 0.522 µM); in the assay with Aspergillus fumigatus, more than 64 µg/mL; against Candida tropicalis, 0.25 µg/mL (≈ 0.522 µM). In addition, the MIC80 in the assay with Trichophyton rubrum turned out to be 1 µg/mL (≈ 2.09 µM); with Nannizzia gypsea, 0.25 µg/mL (≈ 0.522 µM).
As for `CC(C)N(Cc1ccc(Cl)cc1)CC(O)(Cn1cncn1)c1ccc(F)cc1F` (stereo unspecified), the MIC80 against Candida parapsilosis worked out at 0.0625 µg/mL (≈ 0.148 µM); against Pichia kudriavzevii, 0.0625 µg/mL (≈ 0.148 µM); in the assay with Candida albicans it was 0.0625 µg/mL (≈ 0.148 µM); against Cryptococcus neoformans, 0.25 µg/mL (≈ 0.594 µM); in the assay with Aspergillus fumigatus, 1 µg/mL (≈ 2.38 µM); against Candida tropicalis, 0.25 µg/mL (≈ 0.594 µM). Besides, the MIC80 against Trichophyton rubrum was found to be 0.25 µg/mL (≈ 0.594 µM); against Nannizzia gypsea, 0.0625 µg/mL (≈ 0.148 µM).
Consider `C[C@@H]1[C@H](O)[C@@H](C)/C=C/C=C/C=C/C=C/C=C/C=C/C=C/[C@H](O[C@@H]2O[C@H](C)[C@@H](O)[C@H](N)[C@@H]2O)C[C@@H]2O[C@](O)(C[C@@H](O)C[C@@H](O)[C@H](O)CC[C@@H](O)C[C@@H](O)CC(=O)O[C@H]1C)C[C@H](O)[C@H]2C(=O)O` [AMPHOTERICIN B], for which the MIC80 was found to be 2 µg/mL (≈ 2.16 µM) with Candida parapsilosis; 2 µg/mL (≈ 2.16 µM) against Pichia kudriavzevii; 2 µg/mL (≈ 2.16 µM) in the assay on Candida albicans; 2 µg/mL (≈ 2.16 µM) in the assay on Cryptococcus neoformans; 64 µg/mL (≈ 69.3 µM) in the assay with Aspergillus fumigatus; 2 µg/mL (≈ 2.16 µM) with Candida tropicalis. Also, the MIC80 in the assay on Trichophyton rubrum and with Nannizzia gypsea was 2 µg/mL (≈ 2.16 µM) in each case.
In the case of `CCCCN(Cc1ccc(C)cc1)CC(O)(Cn1cncn1)c1ccc(F)cc1F` (stereo unspecified), the MIC80 in the assay with Candida parapsilosis was 1 µg/mL (≈ 2.41 µM); with Pichia kudriavzevii, 1 µg/mL (≈ 2.41 µM); in the assay on Candida albicans it was 4 µg/mL (≈ 9.65 µM); against Cryptococcus neoformans it was 0.25 µg/mL (≈ 0.603 µM); against Aspergillus fumigatus it was more than 64 µg/mL; with Candida tropicalis, 1 µg/mL (≈ 2.41 µM). Also, the results for the MIC80 in the assay with Trichophyton rubrum and against Nannizzia gypsea were 1 µg/mL (≈ 2.41 µM) and 0.25 µg/mL (≈ 0.603 µM), respectively.
In the case of `CCCN(Cc1ccc([N+](=O)[O-])cc1)CC(O)(Cn1cncn1)c1ccc(F)cc1F` (stereo unspecified), the MIC80 in the assay on Candida parapsilosis was determined as 0.0625 µg/mL (≈ 0.145 µM); against Pichia kudriavzevii, 0.0625 µg/mL (≈ 0.145 µM); against Candida albicans it was 0.0156 µg/mL (≈ 0.0362 µM); against Cryptococcus neoformans, 0.25 µg/mL (≈ 0.579 µM); in the assay with Aspergillus fumigatus, 64 µg/mL (≈ 148 µM); with Candida tropicalis, 0.25 µg/mL (≈ 0.579 µM). Moreover, the MIC80 against Trichophyton rubrum was determined as 0.25 µg/mL (≈ 0.579 µM); against Nannizzia gypsea, 0.0156 µg/mL (≈ 0.0362 µM).
With `CCCN(Cc1ccc(Cl)cc1)CC(O)(Cn1cncn1)c1ccc(F)cc1F` (stereo unspecified), the MIC80 is 0.25 µg/mL (≈ 0.594 µM) in the assay with Candida parapsilosis; 0.0625 µg/mL (≈ 0.148 µM) in the assay with Pichia kudriavzevii; 0.0625 µg/mL (≈ 0.148 µM) in the assay on Candida albicans; 0.0625 µg/mL (≈ 0.148 µM) against Cryptococcus neoformans; 64 µg/mL (≈ 152 µM) with Aspergillus fumigatus; 0.25 µg/mL (≈ 0.594 µM) against Candida tropicalis. Also, the MIC80 against Trichophyton rubrum was found to be 1 µg/mL (≈ 2.38 µM); in the assay with Nannizzia gypsea, 0.0625 µg/mL (≈ 0.148 µM).
For `CCCCN(Cc1ccc(CC)cc1)CC(O)(Cn1cncn1)c1ccc(F)cc1F` (stereo unspecified), the MIC80 is 4 µg/mL (≈ 9.33 µM) in the assay with Candida parapsilosis; 1 µg/mL (≈ 2.33 µM) with Pichia kudriavzevii; 0.0039 µg/mL (≈ 0.0091 µM) in the assay on Candida albicans; 0.25 µg/mL (≈ 0.583 µM) against Cryptococcus neoformans; more than 64 µg/mL with Aspergillus fumigatus; 1 µg/mL (≈ 2.33 µM) against Candida tropicalis. Further, the MIC80 against Trichophyton rubrum was found to be 4 µg/mL (≈ 9.33 µM); with Nannizzia gypsea, 1 µg/mL (≈ 2.33 µM).
Consider `CCCN(Cc1ccccc1C)CC(O)(Cn1cncn1)c1ccc(F)cc1F` (stereo unspecified), for which the MIC80 against Candida parapsilosis was 0.0625 µg/mL (≈ 0.156 µM); in the assay on Pichia kudriavzevii, 0.0625 µg/mL (≈ 0.156 µM); in the assay with Candida albicans, 0.0625 µg/mL (≈ 0.156 µM); with Cryptococcus neoformans, 0.25 µg/mL (≈ 0.624 µM); against Aspergillus fumigatus, more than 64 µg/mL; against Candida tropicalis, 0.0625 µg/mL (≈ 0.156 µM). Also, the MIC80 was found to be 4 µg/mL (≈ 9.99 µM) in the assay with Trichophyton rubrum and 0.0039 µg/mL (≈ 0.00974 µM) in the assay on Nannizzia gypsea.
For the compound `CCCCN(Cc1ccc(F)cc1)CC(O)(Cn1cncn1)c1ccc(F)cc1F` (stereo unspecified), the MIC80 is 0.0625 µg/mL (≈ 0.149 µM) in the assay on Candida parapsilosis; 1 µg/mL (≈ 2.39 µM) with Pichia kudriavzevii; 0.25 µg/mL (≈ 0.597 µM) against Candida albicans; 0.25 µg/mL (≈ 0.597 µM) against Cryptococcus neoformans; more than 64 µg/mL against Aspergillus fumigatus; 0.25 µg/mL (≈ 0.597 µM) against Candida tropicalis. Besides, the MIC80 came to 1 µg/mL (≈ 2.39 µM) against Trichophyton rubrum and 0.0156 µg/mL (≈ 0.0373 µM) in the assay on Nannizzia gypsea.
